The results in this text go back to ChEMBL document CHEMBL4014336 (J Med Chem, 2017).

For series [1], the system named is Cynomolgus monkey. In words: In vivo inhibition of 11beta-HSD1 in non-fasting diet-induced obese cynomolgus monkey assessed as decrease in corticosterone excursion in plasma pretreated via oral gavage for 30 mins followed by DHC administration measured up to 60 mins by enzyme immunosorbent assay. In kind it is functional. The settings on record: Macaca fascicularis. An outline of the steps:
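Cynomolgus monkeys given test compound at a predetermined time before the experiment, chosen from its pharmacokinetics. Substrate DHC (rodent substrate, used in place of cortisone) given afterwards. Blood sampled at various times. Design otherwise similar to the mouse DHC challenge.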

In series [2] the test system is Cynomolgus monkey. The experiment in a line: Toxicity in cynomolgus monkey assessed as HPA axis activation by measuring increase in DHEA level at 10 mg/kg for 7 days. The series is classed as organism-based, Macaca fascicularis. The note with it: in vivo, 168 h.
Series [3] concerns Cynomolgus monkey. In words: Toxicity in cynomolgus monkey assessed as HPA axis activation by measuring increase in DHEAS level at 10 mg/kg for 7 days. In kind it is organism-based, Macaca fascicularis. The note with it: in vivo, 168 h.
In series [4] the test system is Cynomolgus monkey. The experiment in a line: Toxicity in cynomolgus monkey assessed as HPA axis activation by measuring increase in cortisol level at 10 mg/kg for 7 days. The series is classed as organism-based, Macaca fascicularis. The note with it: in vivo, 168 h.

Turning to `O=C(O)CC1(c2ccc(F)cc2)C2CC3CC(C2)CC1C3` (centres undefined), the ED50 in series [1] worked out at 0.3 mg/kg. For the same molecule, the Activity entry in series [2], in series [3] and in series [4] was “Toxic” throughout.
